Assay results: paper PMC12219203 (Nature Communications, 2025)

Columns and labels:
[1] = tested on: NF-κB signaling in RAW-Dual WT cells; experiment: RAW-Dual WT NF-κB reporter; assay type: cell-based, mouse; settings: 24 h
How it was run: (§1)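 RAW-Dual cells (WT or Tlr4-/-) were seeded at 100,000 cells/well in complete DMEM without selection antibiotics, 24 h before treatment. Test compounds were added for 24 h (n = 3). NF-κB-driven SEAP was read by mixing supernatant 1:4 with Quanti-Blue, incubating 6 h at 37 °C and measuring absorbance at 620 nm, blanked against water-treated wells.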

[2] = tested on: NF-κB signaling in RAW-Dual Tlr4-/- cells; experiment: RAW-Dual Tlr4-/- NF-κB reporter; assay type: cell-based, mouse; settings: 24 h
How it was run: as §1

mTLR4/mMD2 (Q339A / wt) = mTLR4/mMD2 (Q339A / wt) (Mus musculus, UniProt Q9JHF9+Q9QUK6, Q339A); experiment: NF-κB SEAP in HEK-Blue Null1, mTLR4 Q339A / mMD2 wt; assay type: cell-based; settings: GM 0.4, 0.2 mM, 24 h
Sequence of mTLR4/mMD2 (Q339A / wt) (Q9QUK6 26-835 Q339A): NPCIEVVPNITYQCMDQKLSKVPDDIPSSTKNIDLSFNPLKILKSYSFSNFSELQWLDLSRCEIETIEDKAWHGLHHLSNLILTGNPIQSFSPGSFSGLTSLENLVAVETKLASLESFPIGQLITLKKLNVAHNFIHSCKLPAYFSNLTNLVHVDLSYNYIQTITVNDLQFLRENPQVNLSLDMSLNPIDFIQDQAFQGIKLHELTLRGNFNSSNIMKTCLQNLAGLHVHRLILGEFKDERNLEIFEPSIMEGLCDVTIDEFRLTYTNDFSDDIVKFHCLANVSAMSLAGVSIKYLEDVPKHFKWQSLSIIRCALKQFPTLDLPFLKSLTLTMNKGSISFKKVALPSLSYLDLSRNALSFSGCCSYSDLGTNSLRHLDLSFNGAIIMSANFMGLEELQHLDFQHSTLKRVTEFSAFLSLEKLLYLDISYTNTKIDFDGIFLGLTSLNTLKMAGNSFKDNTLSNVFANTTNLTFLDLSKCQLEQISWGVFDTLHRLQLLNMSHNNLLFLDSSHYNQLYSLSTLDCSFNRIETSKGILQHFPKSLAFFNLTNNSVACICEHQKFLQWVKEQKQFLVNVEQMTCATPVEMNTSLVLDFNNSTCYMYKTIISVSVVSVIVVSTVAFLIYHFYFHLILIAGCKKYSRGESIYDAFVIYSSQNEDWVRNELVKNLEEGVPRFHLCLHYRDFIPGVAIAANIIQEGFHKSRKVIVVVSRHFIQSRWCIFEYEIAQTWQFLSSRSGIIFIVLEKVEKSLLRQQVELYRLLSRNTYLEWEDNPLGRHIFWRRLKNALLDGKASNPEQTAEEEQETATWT
Sequence of mTLR4/mMD2 (Q339A / wt) (Q9JHF9 19-160): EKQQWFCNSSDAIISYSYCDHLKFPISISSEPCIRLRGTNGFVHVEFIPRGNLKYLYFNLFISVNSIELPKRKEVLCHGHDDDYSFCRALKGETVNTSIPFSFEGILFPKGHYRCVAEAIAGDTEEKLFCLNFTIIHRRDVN
How it was run: (§2)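 Point mutants of mTLR4 or mMD2 were made by site-directed mutagenesis. HEK-Blue Null1 cells were co-transfected by lipofection for 16 h with 500 ng total of mTLR4 and Myc-tagged mMD2 plasmids (1:1); mock wells received lipofection reagent only. After a medium change the next day, cells were treated for 24 h. NF-κB SEAP was measured and normalised to water-treated samples; data are mean ± s.e.m., n = 3.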

Tlr4-/- BMDMs [3] = experiment: RNAseq of Tlr4-/- BMDMs; assay type: cell-based, mouse; settings: GM 8 mM, 24 h, n = 3
How it was run: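 BMDMs were differentiated 6 days from mouse bone marrow with GM-CSF or L929 supernatant at 800,000 cells/well, switched to serum-free IMDM and stimulated 24 h; MDP 0.4 mM was run alongside. Total RNA was extracted for RNAseq. Differentially expressed genes were called at p < 0.01 and logFC > 1 and plotted as mean heatmaps; n = 3.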

WT C57BL/6 J mice = experiment: DSS-induced colitis model in WT mice; assay type: in vivo, mouse; settings: GM 10 mg/kg i.p. daily
How it was run: (§3)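 Male SPF C57BL/6J mice aged 7–8 weeks, WT or Tlr4-/- (bred in house), were age-, weight- and sex-matched. They drank 3% (w/v) DSS water for 7 days and were then euthanised. Test compound (10 mg/kg) or PBS (5 mL/kg) was given i.p. daily from 2 days before DSS until the end. Body weight was recorded daily.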

RAW264.7 cells = experiment: Cytokine expression in RAW264.7 macrophages; assay type: cell-based, mouse; settings: GM 1-4 mM, M 4 mM, 24 h
How it was run: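 RAW264.7 cells were kept in high-glucose IMDM with HEPES, 5% heat-inactivated FBS and penicillin/streptomycin at 37 °C, 5% CO2. They were exposed to test compounds for 24 h (n = 4). Total RNA was extracted with a column kit, and TNF-α and IL-6 transcripts were quantified by RT-qPCR using the 2-ΔΔCt method, normalised to β-act.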

Tlr4-/- C57BL/6 J mice = experiment: DSS-induced colitis model in Tlr4-/- mice; assay type: in vivo, mouse; settings: GM 10 mg/kg i.p. daily, 3% DSS
How it was run: as §3

WT mice sera = experiment: Multiplex immunoassay of serum cytokines and chemokines in mice; assay type: in vivo, mouse; settings: GM 10 mg/kg i.p. daily, no DSS
How it was run: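 Mice received daily intraperitoneal injections, with PBS (5 mL/kg) as vehicle. Serum was analysed with a bead-based inflammatory cytokine/chemokine panel according to the kit protocol, read on a flow cytometer with a high-throughput sampler.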

THP-1 cells = experiment: Cytokine expression in THP-1 monocytes; assay type: cell-based, human; settings: GM 2-8 mM
How it was run: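 THP-1 cells were kept in RPMI 1640 with 10% heat-inactivated FBS. They were seeded at 100,000 cells/well in half-serum medium and stimulated immediately, with MDP 0.4 mM as control. Total RNA was extracted and cytokine transcripts were measured by RT-qPCR; n = 4.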

[4] = tested on: NF-κB p65 and MAPK p38 phosphorylation in Tlr4-/- BMDMs; experiment: Immunoblot of p65 and p38 phosphorylation in Tlr4-/- BMDMs; assay type: cell-based, mouse; settings: GM 5 mM
How it was run: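 Bone-marrow macrophages from WT or Tlr4-/- C57BL/6J mice were stimulated directly with 5 mM test compound or 500 ng/mL LPS. Cells were lysed in Tris/SDS/Triton buffer with protease and phosphatase inhibitors plus 10 mM DTT and boiled, then run on SDS-PAGE and transferred to PVDF. Blots were probed with rabbit antibodies to total or phospho-p65, total or phospho-p38 and GAPDH (1:1000, 4 °C overnight), then HRP anti-rabbit (1:5000).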

WT BMDMs = experiment: Cytokine secretion by WT BMDMs; assay type: cell-based, mouse; settings: GM 4 mM, PB-resin, 24 h
How it was run: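 Bone-marrow macrophages were derived from female C57BL/6J mice (GM-CSF or L929 supernatant, 6 days) and moved to serum-free IMDM. They were given 4 mM test compound or 100 ng/mL LPS for 24 h, each either untreated or first neutralised with polymyxin B resin. Supernatants were cleared at 16,000 × g and TNF-α was measured by sandwich ELISA, with samples prediluted in 1% BSA/PBS when needed.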

[5] = tested on: WT bone-marrow-derived macrophages (BMDMs); experiment: Cytokine gene expression in WT BMDMs; assay type: cell-based, mouse; settings: GM 2-8 mM, M 8 mM
How it was run: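 Marrow was flushed from the femur and tibia of female SPF C57BL/6J mice and red cells were lysed (NH4Cl/KHCO3). Cells at 200,000 cells/mL were differentiated for 6 days in IMDM with 20 ng/mL GM-CSF or 10% L929 supernatant, then switched to serum-free IMDM. Test compounds were added for 24 h (n = 3). Cytokine transcripts were measured by RT-qPCR (2-ΔΔCt, normalised to β-act).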

mTLR4/mMD2 (K263A / wt) = mTLR4/mMD2 (K263A / wt) (Mus musculus, UniProt Q9JHF9+Q9QUK6, K263A); experiment: NF-κB SEAP in HEK-Blue Null1, mTLR4 K263A / mMD2 wt; assay type: cell-based; settings: GM 0.4, 0.2 mM, 24 h
Sequence of mTLR4/mMD2 (K263A / wt) (Q9QUK6 26-835 K263A): as the sequence (Q9QUK6 26-835 Q339A) above, with K238A, A314Q counted along it
Sequence of mTLR4/mMD2 (K263A / wt) (Q9JHF9 19-160): as the sequence (Q9JHF9 19-160) above
How it was run: as §2

mTLR4 = mTLR4 (Mus musculus, UniProt Q9JHF9+Q9QUK6); experiment: HEK-Blue mTLR4 SEAP reporter assay; assay type: cell-based; settings: 24 h
Sequence of mTLR4 (Q9QUK6 26-835): as the sequence (Q9QUK6 26-835 Q339A) above, with A314Q counted along it
Sequence of mTLR4 (Q9JHF9 19-160): as the sequence (Q9JHF9 19-160) above

Tlr4-/- BMDMs [6] = experiment: Cytokine secretion by Tlr4-/- BMDMs; assay type: cell-based, mouse; settings: ELISA, 24 h; GM 4 mM, MDP 0.4 mM, LPS 100 ng/mL, CpG 100 nM
How it was run: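 Murine BMDMs were differentiated 6 days in complete medium with 20 ng/mL GM-CSF or 10% L929 supernatant, then switched to serum-free IMDM and stimulated 24 h. Mouse TNF-α and IL-6 in culture supernatants were quantified by sandwich ELISA. Samples were prediluted in 1% BSA in PBS, pH 7.4, where needed.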

## CC(=O)N[C@H]1[C@H](O[C@H]2[C@H](O[C@H](C)C(=O)O)[C@@H](NC(C)=O)C(O)O[C@@H]2CO)O[C@H](CO)[C@@H](O)[C@@H]1O (stereo partly drawn) [GM, N-acetylglucosamine-β−1,4-N-acetylmuramic acid]
[1]
  NF-κB signaling in RAW-Dual WT cells (in words): dose-dependent activation of both NF-κB and IRF signaling
[2]
  NF-κB signaling in RAW-Dual Tlr4-/- cells (in words): minimal activity
mTLR4/mMD2 (Q339A / wt)
  Effect of mutation mTLR4 Q339 on NF-κB activity (in words): abolished GM-triggered NF-κB activity
Tlr4-/- BMDMs [3]
  Cytokine and chemokine genes by RNAseq, Tlr4-/- BMDMs: fails to induce the expression of these genes
WT C57BL/6 J mice; 3% DSS
  H&E-stained colonic tissue, WT DSS mice: reduced epithelial erosion and mononuclear cell infiltration
WT C57BL/6 J mice; 3% DSS, RT-qPCR
  Colonic Il10, WT DSS mice: no significant change in Il10 was observed
  Colonic cytoprotective factors Keap1 and Hspb1, WT DSS mice: upregulated
  Colonic expression of Tnfa, Il1b, Ccl2, WT DSS mice: significantly suppressed
WT C57BL/6 J mice; without DSS treatment
  Morbidity in mice: did not result in any morbidity in mice
RAW264.7 cells
  Immuno-stimulatory activity (TNF-α, IL-6) in RAW264.7 (in words): dose-dependent immuno-stimulatory activity
Tlr4-/- C57BL/6 J mice
  DSS-induced colitis in Tlr4-/- mice: weight loss and colonic shortening: failed to prevent weight loss and colonic shortening
Tlr4-/- C57BL/6 J mice; RT-qPCR
  Cytoprotective responses in colitis Tlr4-/- mice: No upregulation of cytoprotective responses
WT mice sera
  Circulating cytokines and chemokines in mice, GM alone: does not significantly alter circulating cytokines and chemokines in mice
THP-1 cells
  Immuno-stimulatory activity in THP-1 (in words): dose-dependent immuno-stimulatory activity
[4]
  p65 and p38 phosphorylation in Tlr4-/- BMDMs: absence of p65 and p38 phosphorylation
WT BMDMs
  TNF-α induction in BMDMs after polymyxin B neutralization (in words): unaffected by polymyxin B neutralization
[5]
  Immuno-stimulatory activity (TNF-α, IL-6) in BMDMs (in words): dose-dependent immuno-stimulatory activity
mTLR4/mMD2 (K263A / wt)
  Effect of mutation mTLR4_K263 on NF-κB activity (in words): abolished GM-triggered NF-κB activity
mTLR4; GM 1 mM, polymyxin B 0, 0.1, 1, 10 kU
  Activity in HEK-Blue mTLR4 reporter cells under polymyxin B titration (in words): unaffected by polymyxin B titration
mTLR4; disaccharides 0.5 or 1 mM, GM-A and GM-AE 1 mM
  TLR4 stimulation in HEK-Blue mTLR4 reporter cells (in words): stimulate TLR4
Tlr4-/- BMDMs [6]
  TNF-α and IL-6 production in Tlr4-/- BMDMs (in words): fails to elicit increased levels of TNF-α and IL-6
